In ChEMBL document CHEMBL4373680, “Small antibacterial molecules highly active against drug-resistant Staphylococcus aureus” (Medchemcomm, 2019):

How the values were obtained:
[1] = Ratio of EC50 for dog MDCK cells to MIC for vancomycin-resistant Staphylococcus aureus clinical isolate 2; type: toxicity
[2] = Ratio of EC50 for dog MDCK cells to MIC for vancomycin-resistant Staphylococcus aureus clinical isolate 1; type: toxicity
Staphylococcus aureus [3] = assay: Antibacterial activity against methicillin-resistant Staphylococcus aureus ATCC 33591 after 24 hrs by tecan plate reader analysis; type: functional; conditions: ATCC 33591, 24 h
Summary of the method: (§1)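 Colony grown 24 h on NB agar at 37 °C, then 6 h in nutrient broth to mid-log (10⁸ CFU/mL by drop plating), diluted to 10⁵ CFU/mL in Mueller Hinton broth; added 9:1 to two-fold serial compound dilutions in MHB. Incubated 24 h, 37 °C; OD600 read. Triplicate per concentration, experiment run twice; MIC taken from the range of triplicate OD values.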

Escherichia coli = assay: Antibacterial activity against Escherichia coli MTCC 443 after 24 hrs by tecan plate reader analysis; type: functional; conditions: MTCC 443, 24 h
Summary of the method: (§2)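 Broth microdilution MIC. Glycerol stocks grown on MacConkey agar 24 h at 37 °C, then a single colony in nutrient broth 6 h to mid-log (~10⁸ CFU/mL). Cells diluted to 10⁵ CFU/mL in Mueller Hinton broth and added to two-fold compound dilutions. Incubated 24 h at 37 °C, OD600 read. Triplicate wells, experiment run twice.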

Acinetobacter baumannii = assay: Antibacterial activity against Acinetobacter baumannii MTCC 1425 after 24 hrs by tecan plate reader analysis; type: functional; conditions: MTCC 1425, 24 h; summary of the method: as §2
Pseudomonas aeruginosa = assay: Antibacterial activity against Pseudomonas aeruginosa MTCC 424 after 24 hrs by tecan plate reader analysis; type: functional; conditions: MTCC 424, 24 h; summary of the method: as §2
[4] = Selectivity index, ratio of HC50 for human erythrocytes to MIC for Escherichia coli MTCC 443; type: toxicity; conditions: read-out: Selectivity Index
[5] = Selectivity index, ratio of HC50 for human erythrocytes to MIC for methicillin-resistant Staphylococcus aureus ATCC 33591; type: toxicity; conditions: read-out: Selectivity Index
Staphylococcus aureus [6] = assay: Antibacterial activity against methicillin-resistant Staphylococcus aureus R3545 clinical isolate after 24 hrs by tecan plate reader analysis; type: functional; conditions: R3545, 24 h; summary of the method: as §1
Staphylococcus aureus [7] = assay: Antibacterial activity against methicillin-resistant Staphylococcus aureus R3889 clinical isolate after 24 hrs by tecan plate reader analysis; type: functional; conditions: R3889, 24 h; summary of the method: as §1
MDCK [8] = assay: Cytotoxicity against dog MDCK cells after 24 hrs by alamar blue assay; type: cell-based; conditions: Canis lupus familiaris
Summary of the method: (§3)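 About 10⁴ cells/well in DMEM with 10% FBS. Medium replaced with two-fold compound dilutions and incubated 24 h at 37 °C, 5% CO₂. Alamar Blue added for a further 4 h, absorbance 570 nm (600 nm reference). Viability normalized to untreated and 0.1% Triton-X wells. Triplicates; sigmoidal fit gives the 50% viability concentration.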

MDCK [9] = assay: Cytotoxicity against dog MDCK cells assessed as cell survival at 32 ug/ml after 24 hrs by calcein AM/propidium iodide staining based fluorescence microscopy analysis; design: species or system Canis lupus familiaris
Summary of the method: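 MDCK at about 10⁴ cells/well exposed to 32 µg/mL compound for 24 h at 37 °C, 5% CO₂. Untreated and 0.1 vol% Triton-X controls. Stained with calcein AM (2 µM) and PI (4.5 µM) for 15 min at 37 °C, PBS-washed, imaged by fluorescence microscopy at 50×.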

Staphylococcus aureus [10] = assay: Bactericidal activity against planktonic phase of methicillin-resistant Staphylococcus aureus ATCC 33591 assessed as log reduction in bacterial colony forming units at 16 ug/ml incubated for 6 hrs followed by plating on agar plate for 24 hrs by time-kill kinetic assay; type: functional
Summary of the method: (§4)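 Time-kill: 6 h mid-log culture diluted to 10⁵ CFU/mL in MHB, incubated at 37 °C with compound at […]; 0.9% saline control. Aliquots at 1, 2, 4, 6, 8 and 12 h ten-fold diluted in saline, plated on NB agar 24 h at 37 °C; colonies counted, log scale.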

Staphylococcus aureus [11] = assay: Bactericidal activity against planktonic phase of methicillin-resistant Staphylococcus aureus ATCC 33591 assessed as log reduction in bacterial colony forming units at 32 ug/ml incubated for 8 hrs followed by plating on agar plate for 24 hrs by time-kill kinetic assay; type: functional; summary of the method: as §4
Staphylococcus aureus [12] = assay: Bactericidal activity against metabolically inactive stationary phase of methicillin-resistant Staphylococcus aureus ATCC 33591 assessed as bacterial killing at 32 ug/ml incubated for 6 hrs followed by plating on agar plate for 24 hrs by visual counting analysis relative to control; type: functional
Staphylococcus aureus [13] = assay: Bactericidal activity against metabolically inactive stationary phase of methicillin-resistant Staphylococcus aureus R3545 assessed as bacterial killing at 32 ug/ml incubated for 6 hrs followed by plating on agar plate for 24 hrs by visual counting analysis relative to control; type: functional
Staphylococcus aureus [14] = assay: Bactericidal activity against metabolically inactive stationary phase methicillin-resistant Staphylococcus aureus R3545 assessed as log reduction in bacterial colony forming units at 32 ug/ml incubated for 6 hrs followed by plating on agar plate for 24 hrs by visual counting analysis; type: functional
Staphylococcus aureus [15] = assay: Induction of membrane permeabilization in Staphylococcus aureus R3545 assessed as increase in fluorescence intensity measured upto 28 mins by propidium iodide staining based fluorescence spectroscopic technique; type: functional, organism-based
Summary of the method: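 Mid-log MRSA washed in 5 mM HEPES and resuspended in 1:1 HEPES (5 mM) and glucose (5 mM). Propidium iodide added at 10 µM final. Baseline fluorescence (ex 535/em 617 nm) read 4 min, compound in water added, read to 28 min. Water control; triplicates averaged.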

Staphylococcus aureus [16] = assay: Induction of membrane depolarization in Staphylococcus aureus ATCC 33591 assessed as increase in fluorescence intensity measured upto 28 mins by DiSC3 staining based fluorescence spectroscopic technique; type: functional, organism-based
Summary of the method: (§5)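 Mid-log MRSA washed in 5 mM HEPES pH 7.4 and resuspended in 1:1:1 HEPES (5 mM), glucose (5 mM) and KCl (100 mM). Loaded with DiSC3(5) at 2 µM final, 30 min in the dark. Baseline fluorescence (ex 622/em 670 nm) read 4 min, compound added, monitored to 28 min. Water control; triplicates averaged.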

Staphylococcus aureus [17] = assay: Induction of membrane depolarization in Staphylococcus aureus R3545 assessed as increase in fluorescence intensity measured upto 28 mins by DiSC3 staining based fluorescence spectroscopic technique; type: functional, organism-based; summary of the method: as §5
Staphylococcus aureus [18] = assay: Antibacterial activity against Staphylococcus aureus ATCC 33591 using compound preincubated with human 50% plasma for 3 hrs and measured after 24 hrs by tecan-plate reader analysis; type: functional
Summary of the method: (§6)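 Compound mixed 1:1 with human plasma, human serum or mouse liver homogenate (50%) and held 3 h at 37 °C. Saline and PBS incubations served as controls. Mixtures two-fold diluted (saline for plasma/serum, PBS for homogenate), then MRSA ATCC33591 (~10⁵ CFU/mL in MHB) added.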

Staphylococcus aureus [19] = assay: Antibacterial activity against Staphylococcus aureus ATCC 33591 using compound preincubated with human 50% serum for 3 hrs and measured after 24 hrs by tecan-plate reader analysis; type: functional; summary of the method: as §6
Staphylococcus aureus [20] = assay: Ratio of MIC for Staphylococcus aureus ATCC 33591 using compound preincubated with mouse 50% liver homogenate for 3 hrs to MIC for Staphylococcus aureus ATCC 33591 using non-treated compound; type: functional, organism-based; summary of the method: as §6
[21] = Ratio of EC50 for human A549 cells to MIC for vancomycin-resistant Staphylococcus aureus clinical isolate 2; type: toxicity
MDCK [22] = assay: Cytotoxicity against dog MDCK cells up to 128 ug/ml after 24 hrs by alamar blue assay; type: cell-based, Canis lupus familiaris; summary of the method: as §3

## CCCCCCNC(=O)C[N+](C)(CCO)CCCCCCCCCCCC[N+](C)(CCO)CC(=O)NCCCCCC.O=C([O-])C(F)(F)F.O=C([O-])C(F)(F)F (stereo not given)
[1]
  selectivity ratio: 94 to 97
[2]
  selectivity ratio: 94 to 97
Staphylococcus aureus [3]
  MIC: 1 to 2 µg/mL
Escherichia coli
  MIC: 2 µg/mL
Acinetobacter baumannii
  MIC: 64 µg/mL
Pseudomonas aeruginosa
  MIC: 128 µg/mL
[4]
  selectivity ratio: 288
[5]
  selectivity ratio: 577
Staphylococcus aureus [6]
  MIC: 1 to 2 µg/mL
Staphylococcus aureus [7]
  MIC: 1 to 2 µg/mL
MDCK [8]
  EC50: 188 µg/mL
MDCK [9]
  Activity: Non-Toxic
Staphylococcus aureus [10]
  Activity: >2 log10CFU/ml
Staphylococcus aureus [11]
  Activity: 5 log10CFU/ml
Staphylococcus aureus [12]
  Activity: >99%
Staphylococcus aureus [13]
  Activity: >99%
Staphylococcus aureus [14]
  Activity: 2.8 log10CFU/ml
Staphylococcus aureus [15]
  Activity: Dose-dependent effect
Staphylococcus aureus [16]
  Activity: Dose-dependent effect
Staphylococcus aureus [17]
  Activity: Dose-dependent effect
Staphylococcus aureus [18]
  MIC: 4 µg/mL
Staphylococcus aureus [19]
  MIC: 4 µg/mL
Staphylococcus aureus [20]
  Ratio: 2
[21]
  selectivity ratio: 94 to 97
MDCK [22]
  Activity: Non-Toxic
